{"source": "paper PMC2886590", "about": "(Journal of molecular biology, 2010)", "target": "MLL PHD3 finger (Homo sapiens, UniProt Q03164)", "sequence (Q03164 1565-1627)": "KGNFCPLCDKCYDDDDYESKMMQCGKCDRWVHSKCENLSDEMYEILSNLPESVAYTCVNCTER", "experiment": "NMR titration of histone peptides", "assay_type": "binding", "conditions": "0.2 mM 15N-labeled PHD3, 12-mer histone tail peptide, 298K", "in_short": "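PHD3 finger (residues 1565-1627, wild type or mutant) was expressed as a GST fusion in E. coli BL21(DE3) pLysS grown in 15NH4Cl minimal medium. It was affinity-purified, GST-cleaved, size-exclusion purified and held in 25 mM d11-Tris pH 6.8, 150 mM KCl, 10 mM deuterated DTT and 7% 2H2O. 12-mer histone tail peptides were added stepwise to 0.2 mM protein, and normalized chemical shift changes were tracked in 1H,15N HSQC spectra.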"}
{"substance": "H3K4me3: histone H3 tail peptide trimethylated at lysine 4 (biotinylated residues 1-21; 12-mer for NMR)", "values": [{"measurement": "exchange regime on NMR time scale", "result": "intermediate-to-fast exchange regime"}]}
